The results in this text go back to ChEMBL document CHEMBL3272083, “Antiinflammatory and analgesic diastereoisomeric derivatives of indan-5-acetic acid” (J Med Chem, 1978).

The nature of data set [1]: (§1) Gastrointestinal toxicity in po dosed rat assessed as ulcerogenic activity after 6 hrs administered in 1% w/v arabic gum. The following applies: in vivo, read-out: UD50. In kind it is organism-based. An outline of the steps: (§2)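 Fasted rats dosed orally, compound suspended in 1% w/v arabic gum. Stomachs examined 6 h after dosing; gastric ulcer intensity graded on a 0–3 scale. The 50% ulcerogenic dose (UD50) was read graphically.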

Data set [2] relates to Rattus norvegicus. Briefly: Analgesic activity in po dosed rat assessed as inhibition of phenylbenzoquinone-induced writhing administered in 1% w/v arabic gum. In kind it is functional. In a few lines:
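Oral dosing in 1% w/v arabic gum vehicle. Read-out was antagonism of writhing produced by phenylbenzoquinone. ED50 with 95% confidence limits was calculated by Bliss's method.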
Background: Writhing tests count abdominal constrictions after an irritant is injected.

Data set [3] relates to Rattus norvegicus. Nature of the data set: Antiinflammatory activity in po dosed rat assessed as inhibition of carrageenan-induced edema administered in 1% w/v arabic gum. In kind it is functional. An outline of the steps: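 Given orally in 1% w/v arabic gum vehicle. Read-out was carrageenan-induced edema. ED50 and 95% confidence limits were derived by Bliss's method.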

For data set [4], the system named is Rattus norvegicus. The description is as §1. In kind it is organism-based. The following applies: in vivo, 6 h. In a few lines: as §2
[5] abbreviates: Rattus norvegicus, po, read-out: ED50.

Turning to `CCC1Cc2ccc(C(C)C(=O)O)cc2C1` (racemic), the TD50 at 6 h in data set [1] amounted to 65 mg/kg. In addition, the ED50 in the data set on Rattus norvegicus [2] (setting [5]) was 6 mg/kg; in the data set on Rattus norvegicus [3] (setting [5]), 36 mg/kg.

Consider `CC1Cc2ccc(C(C)C(=O)[O-])cc2C1.[Na+]` (racemic), for which the ED50 with Rattus norvegicus [2] (setting [5]) worked out at 24 mg/kg.

For the compound `CC1Cc2ccc(CC(=O)O)cc2C1` (racemic), the ED50 in the data set with Rattus norvegicus [2] (setting [5]) worked out at 175 mg/kg.

As for `CC(C(=O)O)c1ccc2c(c1)CC(C(C)C)C2` (single isomer, unassigned; (+)) [ISOPROFEN], the UD50 in the data set on Rattus norvegicus [4] stood at 46 mg/kg. Besides, the 50% effective dose (ED50) in the data set with Rattus norvegicus [2] is 10 mg/kg; in the data set with Rattus norvegicus [3] it was 24 mg/kg.

`CC(C)[C@@H]1Cc2ccc([C@H](C)C(=O)O)cc2C1`: the ED50 with Rattus norvegicus [2] (setting [5]) was 9 mg/kg.

With `CCC1Cc2ccc(CC(=O)O)cc2C1` (racemic), in data set [1], the TD50 at 6 h came to 125 mg/kg. Moreover, the ED50 was 104 mg/kg in the data set with Rattus norvegicus [2] (setting [5]) and above 256 mg/kg in the data set on Rattus norvegicus [3] (setting [5]).

For `CC(C)C1Cc2ccc(CC(=O)O)cc2C1` (racemic), in data set [1], the TD50 at 6 h is 335 mg/kg. The figures for the ED50 in the data set with Rattus norvegicus [2] (setting [5]) and in the data set with Rattus norvegicus [3] (setting [5]) were 57 mg/kg and 155 mg/kg, respectively.

Regarding `CC(C(=O)O)c1ccc2c(c1)CC(C(C)C)C2` (single isomer, unassigned; (-)) [ISOPROFEN], the UD50 in the data set on Rattus norvegicus [4] is 87 mg/kg. The 50% effective dose (ED50) in the data set with Rattus norvegicus [2] came out at 17 mg/kg; in the data set with Rattus norvegicus [3], 32 mg/kg.

In the case of `CC(C(=O)O)c1ccc2c(c1)CC(C(C)C)C2` (racemic) [ISOPROFEN], the TD50 at 6 h in data set [1] came out at 62 mg/kg. Moreover, the ED50 in the data set with Rattus norvegicus [2] (setting [5]) stood at 9 mg/kg; with Rattus norvegicus [3] (setting [5]), 29 mg/kg.

Turning to `CC(C)Cc1ccc(C(C)C(=O)O)cc1` (centres undefined) [IBUPROFEN], in data set [1], the TD50 at 6 h is 40 mg/kg. In addition, the values for the ED50 in the data set with Rattus norvegicus [2] (setting [5]) and in the data set on Rattus norvegicus [3] (setting [5]) were 17 mg/kg and 44 mg/kg, respectively.

The term ED50 denotes the midpoint of the dose-response relation.
